Results gathered from unrelated publications.
Protocols differ between the studies behind these lines.
Target: Testis-specific serine/threonine-protein kinase 1 (TSSK1B, Homo sapiens, UniProt Q9BXA7)
Residues used in one study (Q9BXA7 1-367): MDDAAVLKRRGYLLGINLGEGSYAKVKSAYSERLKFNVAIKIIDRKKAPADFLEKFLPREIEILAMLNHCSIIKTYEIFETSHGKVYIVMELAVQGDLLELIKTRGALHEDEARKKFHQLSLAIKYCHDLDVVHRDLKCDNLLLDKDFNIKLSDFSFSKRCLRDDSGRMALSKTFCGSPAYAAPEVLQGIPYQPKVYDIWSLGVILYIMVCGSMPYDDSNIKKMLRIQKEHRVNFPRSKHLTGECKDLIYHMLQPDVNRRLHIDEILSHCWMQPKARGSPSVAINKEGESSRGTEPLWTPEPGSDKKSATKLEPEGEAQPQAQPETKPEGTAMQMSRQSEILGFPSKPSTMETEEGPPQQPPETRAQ

O=C(Nc1cnn(-c2csc(C(=O)NC3COC3)c2)c1)Nc1c(F)cccc1Cl  remaining activity (enzyme activity; inhibitor; 5 µM): 107%
Cc1ccc(Nc2nccc(N(C)c3ccc4c(C)n(C)nc4c3)n2)cc1S(N)(=O)=O  inhibition (enzyme activity; inhibitor; 10 µM): 1%
CC(C)(C)c1nc(-c2cccc(NS(=O)(=O)c3c(F)cccc3F)c2F)c(-c2ccnc(N)n2)s1  remaining activity (enzyme activity; inhibitor; radiometric; 1 µM): 84%
N#CCCc1ccc2c(c1)-c1[nH]c3ccc([N+](=O)[O-])cc3c1CC(=O)N2  remaining signal (cell-free assay; 0.5 µM): 59.2%
FC(F)(F)c1ccc2c(c1)nc(-c1cccnc1)n2C1CC1  remaining binding (cell-free assay; competition with immobilised ligand; 1 µM): 100%
CNC(=O)c1cc(Oc2ccc(NC(=O)Nc3ccc(Cl)c(C(F)(F)F)c3)cc2)ccn1  inhibition (enzyme activity; inhibitor; 0.3 µM): -6%
CN1CC(Oc2cnc(C#N)cc2-c2ccn3nc(NC(=O)C4CC4)cc3c2)C1  inhibition (enzyme activity; inhibitor; 1 µM): 9%
CNC(=O)c1ccc(Nc2ncc(C(F)(F)F)c(NCc3nccnc3N(C)S(C)(=O)=O)n2)cc1  remaining binding (cell-free assay; competition with immobilised ligand; 0.1 µM): 64%
O=C1Nc2ccc(Cl)cc2C1=Cc1cc(Cl)c(O)c(Cl)c1  remaining signal (cell-free assay; 0.5 µM): 88.2%
CCN(CC)CCNC(=O)c1c(C)[nH]c(/C=C2\C(=O)Nc3ccc(F)cc32)c1C  inhibition (enzyme activity; inhibitor; 10 µM): 20%
Cc1sc(C(=O)NC2COC2)cc1-n1cc(NC(=O)Nc2c(F)cccc2Cl)cn1  remaining activity (enzyme activity; inhibitor; 10 µM): 103%
Cc1ccc(NC(=O)c2ccc(C)c(C(F)(F)F)c2)cc1C#Cc1nn(C2CCC(O)CC2)c2ncnc(N)c12 (stereo not drawn)  remaining signal (cell-free assay; 10 µM): 100%
CCOCCn1cc(C(=O)Nc2ccc(-n3nc(-c4cccnc4)cc3C(F)(F)F)cn2)ccc1=O  remaining binding (cell-free assay; competition with immobilised ligand; 1 µM): 100%
COc1cc(Nc2cnc(C#N)c(O[C@H](C)CN(C)C)n2)ncc1-c1cnn(C)c1  remaining activity (enzyme activity; inhibitor; radiometric; 1 µM): 72%
Cc1cnc(NC2CCOCC2)nc1-n1cnc(C(=O)NC(CN)c2cc(F)cc(Cl)c2)c1 (stereo not drawn)  remaining activity (enzyme activity; inhibitor; radiometric; 1 µM): 55%
CCOc1cc(-c2nncn2C)ccc1Nc1ncc2cc(C)nc(NCC(C)(C)C)c2n1  inhibition (enzyme activity; inhibitor; FRET; 1 µM): < 15%
Cc1c(NC(=O)c2cc(C(N)=O)nc3cc(F)ccc23)c(C(F)(F)F)nn1Cc1ccc(C(C)(C)C)cc1  remaining binding (cell-free assay; competition with immobilised ligand; 1 µM): 100%
CCCS(=O)(=O)Nc1ccc(F)c(C(=O)c2c[nH]c3ncc(-c4ccc(Cl)cc4)cc23)c1F  inhibition (enzyme activity; inhibitor; 1 µM): < 10%
CC(=O)C1=C(C)N(c2cccc(C(F)(F)F)c2)C(=O)N[C@@H]1c1ccc(C#N)nc1  remaining binding (cell-free assay; competition with immobilised ligand; 1 µM): 100%
CN(C)C1CCN(CC#Cc2nn(C3CCCC3)c3nc(NCc4ccccc4)ncc23)C1 (stereo not drawn)  inhibition (enzyme activity; inhibitor; FRET; 10 µM): -8%
COc1cc(-c2cn(C3CCc4c(F)cccc4N(CC(F)(F)F)C3=O)nn2)ccc1-n1cnc(C)c1 (stereo not drawn)  remaining binding (cell-free assay; competition with immobilised ligand; 1 µM): 100%
Cc1cc(NC(=O)c2cccc3cc(-c4cccc5[nH]nc(N)c45)ccc23)ccc1F  activity vs control (enzyme activity; inhibitor; 0.1 µM): 86%
N#Cc1ccc(Nc2ccc3[nH]c(=O)[nH]c3c2)c(Cl)c1  remaining binding (cell-free assay; competition with immobilised ligand; 1 µM): 56%
COc1cc2ncnc(Nc3ccc(Oc4ccccc4)cc3C)c2cc1OC  inhibition (enzyme activity; inhibitor; 1 µM): 2%
